Shown are actives, neighbours in structure and some others; about 4.9% of the full set was active somewhere.
NF-kB expr up – raises NF-kB expression in human neuronal cells; NF-kB reporter expression; stronger effect = higher value; fold change at 12.5 µM; 1.6% of 190,000 active; AID 1239; in the data active = fold change above about 3.3
APP 5'UTR act – APP 5'UTR luciferase reporter activation; SH-SY5Y APP 5'UTR luciferase reporter, luminescence; zero percent = DMSO vehicle wells; activation, % at 2 µM; 1% of 190,000 active; AID 1276;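 active = activation above a set limit, based on mean plus 3 SD of controls, cut at about 140% in these data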
STAT1 act – STAT1 signaling activation; 2.6% of 200,000 active; NIH 3T3 STAT1-luciferase reporter, IFN-gamma, luminescence; 100% = IFN-gamma alone, no compound; activation (% of control), % at 5.5 µM;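 active = activation above the screen-wide mean activation plus 3 SD, cut at about 130% in these data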;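 note: raw ratio to IFN-gamma control signal so 100% means no change and 0% no light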
STAT3 inh – inhibitors of IL-6 induced STAT3 signaling; U3A cells, IL-6 STAT3-luciferase reporter, luminescence; host cell line lacks STAT1; inhibition, % at 5.5 µM; 0.89% of 190,000 active; AID 862;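 active = inhibition above the mean inhibition across all screened compounds plus 3 SD, cut at about 44% in these data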;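 note: 0% = DMSO only wells and 100% = 100 µM nifuroxazide control wells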
STAT1 blocker – STAT1 signaling inhibition; NIH 3T3 STAT1-luciferase reporter, IFN-gamma, luminescence; 0.35% of 200,000 active; AID 920; inhibition, % at 5.5 µM;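 active = inhibition above a set limit, the mean inhibition across all tested compounds plus 3 SD, cut at about 34% in these data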;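 note: 0% = IFN-gamma with DMSO and 100% = IFN-gamma with 300 µM nifuroxazide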
STAT3 act – increases IL-6 driven STAT3 reporter signal; U3A cells, IL-6 STAT3-luciferase reporter, luminescence; 100% = signal with IL-6 EC80 alone; activation (% of control), % at 5.6 µM; 0.91% of 190,000 active;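 active = activation above the screen-wide mean of compound activation plus 3 SD, cut at about 130% in these data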;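 note: 0% = background luminescence of wells with medium and substrate only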
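Material: human STAT1-deficient U3A cells with stable STAT3-luciferase reporter / Probe or stimulus: IL-6 stimulus at 33 ng/mL final / Schedule: 1 h compound pre-exposure, 6 h IL-6 stimulation, 37 °C / Technique: luminescence / Read-out basis: percent of IL-6-only median luminescence / Control set: IL-6-only high control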
Numbers without * were called inactive; . = not tested or not shown.

SMILES	NF-kB expr up	APP 5'UTR act	STAT1 act	STAT3 inh	STAT1 blocker	STAT3 act
N/C(=N\O)c1ccccc1N1CCCCC1	1.1	-8	87	9	13	102
O=C(NCc1cccs1)c1ccc(N2CCCC2=O)cc1	1.4	-4	106	5	-7	101
CCn1c(/C=C2\C(=O)Nc3ccccc32)nc2ccccc2c1=O	1.2	.	105	6	-6	95
O=C(OCc1cc(=O)n2cc(Br)ccc2n1)c1ccc(Cl)c(S(=O)(=O)NCc2ccccc2)c1	0.74	-2	98	2	2	101
CN(C)S(=O)(=O)Oc1cccc(C(=O)Nc2ccc(Cl)c(Cl)c2)c1	4.2*	174*	137*	21	-41	83
Fc1ccc(-n2nnc(-c3nccs3)n2)cc1	4.7*	148*	107	.	-6	.
O=C(/C=C/c1ccccc1)OCCCN=C1NS(=O)(=O)c2ccccc21	0.87	20	94	24	5	85
Cc1cc(C)c2c(N)c3cccc(C)c3nc2n1	0.97	-27	148*	-16	-53	120
Cc1nn(C)cc1/C=C/C(=O)c1cccs1	6.3*	126	116	-18	-14	119
CCc1ccc(C(=O)NCc2ccc(Cl)cc2)cc1	1.6	24	99	27	1	78
Cc1nn(-c2ccccc2)c(Cl)c1/C=N/NC(=O)OC(C)(C)C	0.83	65	139*	-6	-43	105
Oc1ccc(/C=N/Nc2nc(N3CCCC3)nc(N3CCCC3)n2)cc1O	1.1	7	132*	4	-36	100
CCc1ccc(NC(=O)c2noc3c2CCC3)cc1	3.4*	144*	104	-2	-5	108
COc1ccc(/C=N/NC(=O)c2[nH]c3ccc(Br)cc3c2-c2ccccc2)cc1	3.3	-97	127	-59	-30	152*
CC(=C/c1ccc(C(C)C)cc1)/C=N/NC(=O)Cn1nc(C)cc1C	1.1	0	105	-7	-6	106
Cc1nc2cc(C(=O)O)ccc2s1	2.1	50	143*	-21	-47	127
CN=c1scc(-c2ccccc2F)n1/N=C(\C)c1cccnc1	6*	186*	132*	2	-34	98
CC1(C)CC(=O)C2=C(C1)N(c1cccnc1)C(N)=C(C#N)C2c1cccs1 (configuration not stated)	0.78	5	99	4	1	100
COCCn1c(C)cc(C(=O)COc2ncnc3ccc(Br)cc23)c1C	1.1	0	95	-9	3	109
Cc1ccc(/C(N)=N/OC(=O)Cc2ccccc2)cc1	2.4	53	133*	4	-37	100
CCN1CCC(=NNC(=O)c2ccco2)CC1	2	43	109	-14	-10	110
O=C(c1cc(COc2c(F)cccc2F)on1)N1CCC(c2ccccc2F)C1 (configuration not stated)	2.5	32	132*	-9	-36	112
CSc1cccc(NC(=O)Nc2ccc(Cl)cc2)c1	1.7	11	115	12	-17	92
Fc1ccccc1N1CCN(c2ncnc3[nH]ncc23)CC1	3.5*	-3	109	13	-9	94
CCCn1c(CNC(=O)c2ccccc2)nc2ccccc21	2	-26	106	5	-6	100
Cc1ccc(NC(=O)/C(=C\c2ccccc2)NC(=O)/C=C/c2ccccc2)cc1	1.1	14	109	11	-10	100
CC(=O)Nc1ccc(C(=O)OCC(=O)c2cccc([N+](=O)[O-])c2)cc1	1.1	4	88	5	13	95
Cc1ccsc1C1Nc2ccccc2-c2nc3ccccc3n21 (configuration not stated)	1.2	34	129*	-1	-33	101
COC(=O)c1sccc1N(C)S(C)(=O)=O	1.1	-4	96	0	3	104
CC(C(=O)NC(C)(C)C)N1C(=O)c2cccc3cccc(c23)C1=O (configuration not stated)	1.1	12	93	28	7	83
